High-throughput results: PubChem, several laboratories
WT yeast gro inh: growth inhibition of WT yeast, mitochondrial fusion screen; mitochondrial fusion phenotypic screen, WT strain; inhibition, % at 10 µM; 190,000 tested, 2.1% active; in the data active = inhibition above about 58%; tested in S. cerevisiae
L major viab: reduces viability of Leishmania major promastigotes. resazurin fluorescence viability. inhibition, % at 10 µM. 200,000 tested, 9% active. AID 1063; in the data active = inhibition above about 50%;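 note: promastigotes grown with compound for 44 hours at 28 °C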
KCC2 mod: modulators of human KCC2 chloride dependent transport; KCC2 cells, thallium flux FluoZin-2 fluorescence; B-score of Tl+ flux slope (higher = more flux/activation; lower = inhibition) at 10 µM; 190,000 tested, 2.2% active; AID 1456;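 active = thallium flux slope and its plate-corrected score both differing from the plate sample mean at a set confidence after two filtering rounds, in either direction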;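 note: slope of fluorescence scaled to starting intensity during 10 to 20 s after thallium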
Diaph inh CS: inhibits diaphorase or chemically oxidizes, flagging diaphorase assay artifacts | AID 1217 | 190,000 tested, 0.69% active | inhibition, % at 20 µM | diaphorase resazurin-to-resorufin fluorescence, NADH, 16 min; bacterial (C. kluyveri) enzyme, not human;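 active = primary screen inhibition at 20 µM above a set limit, cut at about 50% in these data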;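 note: plate controls were DMSO with full reaction for no effect and wells lacking NADH for full effect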
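material = Clostridium kluyveri diaphorase enzyme | amount = 0.14 U/mL diaphorase, enzyme working solution | schedule = incubation 16 min, room temperature | detection = fluorescence of resorufin formed from resazurin, Ex 544/Em 590 nm | benchmarks = positive control minus NADH, DMSO neutral control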
ROMK primary: modulators of human ROMK potassium channel; P48048; Tet-inducible ROMK, thallium flux fluorescence; actives lie on both sides; B-score at 10 µM; 130,000 tested, 2% active;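 active = signal ratio slope over the read window, or its plate-corrected B-score, at least 3 SD from the plate mean, either direction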;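 note: B-score of the F/F0 ratio slope over 7 to 12 s after thallium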
Target sequence (P48048 whole entry, looked up): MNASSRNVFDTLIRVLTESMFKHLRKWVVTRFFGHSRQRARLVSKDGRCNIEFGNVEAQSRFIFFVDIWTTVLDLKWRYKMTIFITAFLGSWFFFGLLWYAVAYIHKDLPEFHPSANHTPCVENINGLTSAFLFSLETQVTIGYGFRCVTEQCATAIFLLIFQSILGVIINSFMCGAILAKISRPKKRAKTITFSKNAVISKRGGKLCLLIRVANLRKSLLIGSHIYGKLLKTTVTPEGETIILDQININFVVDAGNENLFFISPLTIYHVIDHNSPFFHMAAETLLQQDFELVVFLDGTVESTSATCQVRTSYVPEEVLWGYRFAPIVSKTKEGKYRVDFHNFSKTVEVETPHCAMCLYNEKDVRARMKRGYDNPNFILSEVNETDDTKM
Diaph act CS: diaphorase activation or chemical reduction counter-screen; Diaphorase/resazurin coupled assay, resorufin fluorescence, 16 min; hits give high values; 1 = vehicle wells, 0 = NADH-free wells; activation factor at 20 µM; 190,000 tested, 0.005% active; AID 1229;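 active = diaphorase activity raised at least twofold by the compound at 20 µM; inactive = activation factor below 2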
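Material: purified diaphorase enzyme from Clostridium kluyveri / Medium: HEPES pH 7.4 buffer with MgCl2 and Tween 20 / Schedule: enzyme reaction of 16 min at room temperature / Measured by: resorufin fluorescence, excitation 544 nm, emission 590 nm / Evaluation: rise in resorufin formation, marking diaphorase activation or chemical reduction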
ROMK hit retest: confirmation of human ROMK potassium channel modulators; shares compounds with ROMK primary; 3,000 tested, 54% active; ROMK thallium flux, fluorescence ratio; hits give low values; AID 1917; normalized thallium flux (F/F0 slope) at 10 µM;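 active = Flux at 10 µM at least 3 SD below or above vehicle control mean in one or both replicates; inconclusive = no clear call, values can overlap the other calls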
Starred values were filed as active, the others as inactive; ? = inconclusive; . = no result given. An excerpt weighted towards active compounds, which were near 12% of everything screened.

SMILES	WT yeast gro inh	L major viab	KCC2 mod	Diaph inh CS	ROMK primary	Diaph act CS	ROMK hit retest
COc1cc(C(=O)Nc2ccc3c(c2)CCN3C(C)=O)cc(OC)c1OC	-4	-3	1.9	-15	4.5*	1.2	0.079
CN(C(=O)Nc1ccc(Cl)cc1Cl)C1CCCC1	-6	1	.	16	-1.1	0.8	.
O=C(NC1CCCCCC1)c1c2c(nc3ccccc13)CCN(Cc1ccccc1)C2	-15	20	-0.39	18	-4.3*	0.8	0.062*
O=C(COC(=O)c1cccc(S(=O)(=O)N2CCc3ccccc32)c1)NCc1ccco1	-11	-2	-0.24	16	-0.29	0.8	.
Cc1cccc(S(=O)(=O)Nc2ccc(-c3nc4ccc(C)cc4s3)cc2)c1	4	-5	0.37	18	.	0.8	0.079
Cc1ccc(Oc2ncccc2C(=O)NC2CCSC2=O)cc1 (stereo not given)	-9	2	.	-17	0.45	1.2	.
C/C(=N\NC(=O)COc1ccccc1[N+](=O)[O-])c1cccs1	-4	-1	.	7	1.4*	0.9	0.085
COC(=O)c1cnn(-c2ccccc2)c1-n1cccc1C=O	-11	-1	-0.13	3	-5.7*	1	0.077
CCc1ccc(CNC(=O)c2cc3c(C)nc4ccccc4c3o2)cc1	35	-4	-0.048	22	.	0.8	0.071
COc1cc(CNCCNCC(C)O)ccc1OCc1ccc(Cl)nc1 (stereo not given)	3	-6	0.29	-7	-0.32	1.1	.
CCOC(=O)C1(Cc2ccccc2)CCN(Cc2cn[nH]c2-c2ccccc2)CC1	13	33	-0.026	14	-2.5*	0.9	0.056*
CCN(CC)c1ccc(C=N/C(C#N)=C(\N)C#N)cc1	-7	-2	.	18	.	0.8	?
CC(C)N1CCC(N2CCN(Cc3ccc(-c4ccc(Cl)cc4)o3)CC2CCO)CC1 (stereo not given)	1	88*	-0.53	-5	-3.7*	1.1	0.064*
Cc1ccc(/C=C2\SC(=S)N(CCCC(=O)Nc3ccccn3)C2=O)cc1	-12	0	1.5	18	.	0.8	0.074
